ChEMBL document CHEMBL1221374, “Synthesis, proapoptotic screening, and structure-activity relationships of novel aza-lupane triterpenoids” (Bioorg Med Chem Lett, 2010)

Assays:
SK-MEL-2 = test: Cytotoxicity against human SK-MEL-2 cells after 72 hrs by MTS assay; format: functional, cell-based; details: SK-MEL-2, 72 h
Summary of the method: (§1)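 Cells (1 × 10^4/well) seeded the evening before. Compounds were taken from 10 mM DMSO stock into growth medium and tested at 2, 10, 25, 50 and 75 µM, four wells each, with DMSO-matched controls. Exposure was 72 h, then MTS reagent for 1.5-4 h at 37 °C, and formazan A490 was read against DMSO-treated cells. IC50 is the mean of four wells from one experiment, or of three experiments where stated.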

A-375 = test: Cytotoxicity against human A375 cells after 72 hrs by MTS assay; format: functional, cell-based; details: A-375, 72 h; summary of the method: as §1
Daoy = test: Cytotoxicity against human DaOY cells after 72 hrs by MTS assay; format: functional, cell-based; summary of the method: as §1
[1] = Cytotoxicity against human LN229 cells after 72 hrs by MTS assay; format: functional, cell-based; details: LN-229, 72 h; summary of the method: as §1
HT-29 = test: Cytotoxicity against human HT-29 cells after 72 hrs by MTS assay; format: functional, cell-based; details: HT-29, 72 h; summary of the method: as §1
MCF7 = test: Cytotoxicity against human MCF7 cells after 72 hrs by MTS assay; format: functional, cell-based; details: MCF7, 72 h; summary of the method: as §1
SK-MEL-2 (Homo sapiens) [2] = test: Induction of apoptosis in human SK-MEL-2 cells assessed as necrotic cells at 7.5 uM after 16 hrs by annexin assay
SK-MEL-2 (Homo sapiens) [3] = test: Induction of apoptosis in human SK-MEL-2 cells assessed as apoptotic cells at 7.5 uM after 16 hrs by annexin assay
OVCAR-3 [4] = test: Cytotoxicity against human OVCAR-3 cells after 120 hrs by MTS assay; details: OVCAR-3, 120 h
OVCAR-3 [5] = test: Cytotoxicity against human OVCAR-3 cells after 72 hrs by MTS assay; format: functional, cell-based; details: OVCAR-3, 72 h

Compound | IC50 (SK-MEL-2) [µM] | IC50 (A-375) [µM] | IC50 (Daoy) [µM] | IC50 [1] [µM] | IC50 (HT-29) [µM] | IC50 (MCF7) [µM] | Activity (SK-MEL-2 (Homo sapiens) [2]) [%] | Activity (SK-MEL-2 (Homo sapiens) [3]) [%] | IC50 (OVCAR-3 [4]) [µM] | IC50 (OVCAR-3 [5]) [µM]
C=C(CNCCc1ccc(O)cc1)[C@@H]1CC[C@]2(CO)CC[C@]3(C)[C@H](CC[C@@H]4[C@@]5(C)CCC(N)C(C)(C)[C@@H]5CC[C@]43C)[C@@H]12 (stereo not given in full) | 3 | < 2 | < 2 | < 2 | 2 | 5 | < 15 | > 60 |  | 
C=C(CNCCc1ccc(O)cc1)[C@@H]1CC[C@]2(CO)CC[C@]3(C)[C@H](CC[C@@H]4[C@@]5(C)CCC(=O)C(C)(C)[C@@H]5CC[C@]43C)[C@@H]12 | 16 | 6 | 17 | 8 | 4 | 6 |  |  |  | 
C=C(CNCCO)[C@@H]1CC[C@]2(CO)CC[C@]3(C)[C@H](CC[C@@H]4[C@@]5(C)CCC(NCCOC)C(C)(C)[C@@H]5CC[C@]43C)[C@@H]12 (stereo not given in full) | 8 | 4 | 5 | 28 | 2 | 11 |  |  |  | 
C=C(C)[C@@H]1CC[C@]2(CO)CC[C@]3(C)[C@H](CC[C@@H]4[C@@]5(C)CCC(NCCc6ccc(O)c(O)c6)C(C)(C)[C@@H]5CC[C@]43C)[C@@H]12 (stereo not given in full) | 17 | 6 | 10 | 9 | 6 | 17 |  |  | 4 | 
C=C(CNCCc1ccc(O)cc1)[C@@H]1CC[C@]2(CO)CC[C@]3(C)[C@H](CC[C@@H]4[C@@]5(C)CC[C@H](O)C(C)(C)[C@@H]5CC[C@]43C)[C@@H]12 | 16 |  | 16 |  |  |  |  |  |  | 
C=C(CNCCc1ccc(O)cc1)[C@@H]1CC[C@]2(CO)CC[C@]3(C)[C@H](CC[C@@H]4[C@@]5(C)CCC(NCCO)C(C)(C)[C@@H]5CC[C@]43C)[C@@H]12 (stereo not given in full) | 6 | 5 | 2 | 6 | 5 | 5 | < 15 | > 60 |  | 
C=C(C)[C@@H]1CC[C@]2(C(=O)O)CC[C@]3(C)[C@H](CC[C@@H]4[C@@]5(C)CCC(NCCO)C(C)(C)[C@@H]5CC[C@]43C)[C@@H]12 (stereo not given in full) | 36 | 14 | < 2 |  | 16 | 35 |  |  |  | 28
C=C(CO)[C@@H]1CC[C@]2(CO)CC[C@]3(C)[C@H](CC[C@@H]4[C@@]5(C)CC[C@H](N)C(C)(C)[C@@H]5CC[C@]43C)[C@@H]12 | 34 | 6 | 31 | 17 | 17 | 15 |  |  | 14 | 
C=C(CO)[C@@H]1CC[C@]2(CO)CC[C@]3(C)[C@H](CC[C@@H]4[C@@]5(C)CC[C@H](NCc6ccc7c(c6)OCO7)C(C)(C)[C@@H]5CC[C@]43C)[C@@H]12 | 17 | > 75 | 16 | 73 | > 75 | 75 |  |  | 20 | 
C=C(C)[C@@H]1CC[C@]2(CO)CC[C@]3(C)[C@H](CC[C@@H]4[C@@]5(C)CCC(N)C(C)(C)[C@@H]5CC[C@]43C)[C@@H]12 (stereo not given in full) | 9 | 2 | 19 | < 2 | 2 | 5 |  |  |  | 5
C=C(CO)[C@@H]1CC[C@]2(CO)CC[C@]3(C)[C@H](CC[C@@H]4[C@@]5(C)CC[C@H](NCCc6ccc(O)c(O)c6)C(C)(C)[C@@H]5CC[C@]43C)[C@@H]12 | 24 | 6 | 34 | 17 | 37 | 31 |  |  |  | 18
C=C(C)[C@@H]1CC[C@]2(C(=O)O)CC[C@]3(C)[C@H](CC[C@@H]4[C@@]5(C)CCC(NCCc6ccc(O)c(O)c6)C(C)(C)[C@@H]5CC[C@]43C)[C@@H]12 (stereo not given in full) | 19 |  | 30 | 29 | 65 | 37 |  |  |  | 22
C=C(CNCCO)[C@@H]1CC[C@]2(CO)CC[C@]3(C)[C@H](CC[C@@H]4[C@@]5(C)CCC(NCc6ccc7c(c6)OCO7)C(C)(C)[C@@H]5CC[C@]43C)[C@@H]12 (stereo not given in full) | 4 | 5 | 13 | 32 | 5 | 13 |  |  | 64 | 
C=C(C)[C@@H]1CC[C@]2(C(=O)O)CC[C@]3(C)[C@H](CC[C@@H]4[C@@]5(C)CCC(NCCc6ccc(O)cc6)C(C)(C)[C@@H]5CC[C@]43C)[C@@H]12 (stereo not given in full) | 6 | 5 | 6 | 5 | 4 | 6 |  |  |  | 6
C=C(C)[C@@H]1CC[C@]2(CO)CC[C@]3(C)[C@H](CC[C@@H]4[C@@]5(C)CCC(NCCO)C(C)(C)[C@@H]5CC[C@]43C)[C@@H]12 (stereo not given in full) | < 2 | 2 | 6 | 4 | 2 | 5 |  |  |  | 5
C=C(CNCCO)[C@@H]1CC[C@]2(CO)CC[C@]3(C)[C@H](CC[C@@H]4[C@@]5(C)CC[C@H](O)C(C)(C)[C@@H]5CC[C@]43C)[C@@H]12 | 15 |  | 35 |  |  |  |  |  |  | 
C=C(CNCCO)[C@@H]1CC[C@]2(CO)CC[C@]3(C)[C@H](CC[C@@H]4[C@@]5(C)CCC(NCCc6ccc(O)c(O)c6)C(C)(C)[C@@H]5CC[C@]43C)[C@@H]12 (stereo not given in full) | 5 | 7 | 5 | 32 | 4 | 4 |  |  |  | 
C=C(CO)[C@@H]1CC[C@]2(CO)CC[C@]3(C)[C@H](CC[C@@H]4[C@@]5(C)CC[C@H](NCCc6ccc(O)cc6)C(C)(C)[C@@H]5CC[C@]43C)[C@@H]12 | 38 | 6 | 32 | 17 | 21 | 17 |  |  | 23 | 
C=C(C)[C@@H]1CC[C@]2(C(=O)O)CC[C@]3(C)[C@H](CC[C@@H]4[C@@]5(C)CCC(NCc6ccc7c(c6)OCO7)C(C)(C)[C@@H]5CC[C@]43C)[C@@H]12 (stereo not given in full) | 29 | > 75 | 38 | > 75 | > 75 | > 75 |  |  |  | > 75
C=C(CO)[C@@H]1CC[C@]2(CO)CC[C@]3(C)[C@H](CC[C@@H]4[C@@]5(C)CC[C@H](NCCO)C(C)(C)[C@@H]5CC[C@]43C)[C@@H]12 | 34 | 16 | 29 | 37 | 65 | 41 |  |  |  | 39
C=C(CNCCO)[C@@H]1CC[C@]2(CO)CC[C@]3(C)[C@H](CC[C@@H]4[C@@]5(C)CCC(=O)C(C)(C)[C@@H]5CC[C@]43C)[C@@H]12 | 45 | 10 | 47 | 16 | 45 | 47 |  |  |  | 67
C=C(CO)[C@@H]1CC[C@]2(CO)CC[C@]3(C)[C@H](CC[C@@H]4[C@@]5(C)CC[C@H](NCCOC)C(C)(C)[C@@H]5CC[C@]43C)[C@@H]12 | 38 | 18 | 34 | 38 | 47 | 40 |  |  | 40 | 
C=C(C)[C@@H]1CC[C@]2(CO)CC[C@]3(C)[C@H](CC[C@@H]4[C@@]5(C)CCC(NCCOC)C(C)(C)[C@@H]5CC[C@]43C)[C@@H]12 (stereo not given in full) | 7 | 7 | 8 |  | 19 | 8 |  |  | 22 | 
C=C(C)[C@@H]1CC[C@]2(C(=O)O)CC[C@]3(C)[C@H](CC[C@@H]4[C@@]5(C)CCC(N)C(C)(C)[C@@H]5CC[C@]43C)[C@@H]12 (stereo not given in full) | 8 |  | 7 |  |  |  |  |  | 14 | 
C=C(C)[C@@H]1CC[C@]2(CO)CC[C@]3(C)[C@H](CC[C@@H]4[C@@]5(C)CCC(NCCc6ccc(O)cc6)C(C)(C)[C@@H]5CC[C@]43C)[C@@H]12 (stereo not given in full) | 2 | 4 | < 2 | 8 | 2 | 5 |  |  | 5 | 
C=C(C)[C@@H]1CC[C@]2(C(=O)O)CC[C@]3(C)[C@H](CC[C@@H]4[C@@]5(C)CC[C@H](O)C(C)(C)[C@@H]5CC[C@]43C)[C@@H]12 [BETULINIC ACID] | 7 | 22 | 11 | 29 | 31 | 30 |  |  | 40 | 
C=C(CNCCO)[C@@H]1CC[C@]2(CO)CC[C@]3(C)[C@H](CC[C@@H]4[C@@]5(C)CCC(NCCO)C(C)(C)[C@@H]5CC[C@]43C)[C@@H]12 (stereo not given in full) | 7 | 6 | 13 | 16 | 2 | 6 |  |  |  | 
